ChEMBL document CHEMBL1671806, “New imidazolidinedione derivatives as antimalarial agents” (Bioorg Med Chem, 2011)
In brackets after ≈: the same amount, converted by molar mass. Activity calls are given as the source filed them. The rule behind the calls is not given here.

Legend:
Plasmodium cynomolgi [1] = test: Antiplasmodial activity against Plasmodium cynomolgi sporozoites infected in Rhesus monkey assessed as delay in detection of parasites in blood at 1.78 mg/kg/day, po administered for three consecutive days before infection; type: functional
Plasmodium cynomolgi [2] = test: Antiplasmodial activity against Plasmodium cynomolgi sporozoites infected in Rhesus monkey assessed as duration for detection of parasites in blood at 1.78 mg/kg/day, po administered for three consecutive days before infection (reference value: 8 days); type: functional
Plasmodium berghei [3] = test: Antiplasmodial activity against Plasmodium berghei sporozoites infected in orally dosed mouse administered for three consecutive days one day before infection; type: functional; conditions: po, 24 h, read-out: MED
How it was run: (§1)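 Mice were inoculated with P. berghei sporozoites. For oral dosing, compounds were ground and suspended in hydroxyethylcellulose plus Tween 80; for sc dosing, they were suspended in peanut oil. Doses were given once daily on three consecutive days: the day before, 4 h before, and the day after inoculation. Several dose levels were used, up to 320 mg/kg/day. Cure was scored.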

Mus musculus = species: Mus musculus; test: Metabolic stability in mouse liver microsome by LC-MS/MS method; conditions: liver microsomes
Plasmodium falciparum [4] = test: Antimicrobial activity against Plasmodium falciparum D6 by microdilution method; type: functional, organism-based
Plasmodium berghei [5] = test: Antiplasmodial activity against Plasmodium berghei sporozoites infected in orally dosed mouse assessed as cure from infection 160 mg/kg/day, po administered for three consecutive days before infection measured after at day 31; type: functional, organism-based; how it was run: as §1
[6] = Toxicity in Plasmodium berghei sporozoites infected orally dosed mouse administered for three consecutive days one day before infection; type: organism-based; conditions: in vivo, po
How it was run: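 Mice received P. berghei sporozoites. Each compound was ground and suspended in hydroxyethylcellulose plus Tween 80, then given orally at several dose levels up to 320 mg/kg/day. Dosing was once daily for three consecutive days: the day before, 4 h before, and the day after sporozoite inoculation.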

Plasmodium falciparum [7] = test: Antimicrobial activity against Plasmodium falciparum TM91C235 by microdilution method; type: functional, organism-based
Homo sapiens = species: Homo sapiens; test: Metabolic stability in human liver microsome by LC-MS/MS method; conditions: liver microsomes
Plasmodium falciparum [8] = test: Antimicrobial activity against Plasmodium falciparum W2 by microdilution method; type: functional, organism-based
Plasmodium cynomolgi [9] = test: Antiplasmodial activity against Plasmodium cynomolgi sporozoites infected in Rhesus monkey assessed as duration for detection of parasites in blood at 30 mg/kg/day, im administered for three consecutive days before infection (reference value: 8 days); type: functional; conditions: route intramuscular
Plasmodium cynomolgi [10] = test: Antiplasmodial activity against Plasmodium cynomolgi sporozoites infected in Rhesus monkey assessed as duration for detection of parasites in blood at 50 mg/kg/day, po administered for three consecutive days before infection (reference value: 8 days); type: functional
Plasmodium cynomolgi [11] = test: Antiplasmodial activity against Plasmodium cynomolgi sporozoites infected in Rhesus monkey assessed as delay in detection of parasites in blood at 50 mg/kg/day, po administered for three consecutive days before infection; type: functional
Plasmodium cynomolgi [12] = test: Antiplasmodial activity against Plasmodium cynomolgi sporozoites infected in Rhesus monkey assessed as delay in detection of parasites in blood at 30 mg/kg/day, im administered for three consecutive days before infection; type: functional; conditions: route intramuscular
[13] = Plasmodium falciparum, D6, read-out: IC50
[14] = Plasmodium falciparum, TM91C235, read-out: IC50
[15] = Plasmodium falciparum, W2, read-out: IC50

Structure (SMILES)	Time (Plasmodium cynomolgi [1])	Time (Plasmodium cynomolgi [2])	minimal effective dose (Plasmodium berghei [3])	half-life (Mus musculus)	IC50 (Plasmodium falciparum [4]; [13])	Activity (Plasmodium berghei [5])	MTD at 3 days [6]	IC50 (Plasmodium falciparum [7]; [14])	half-life (Homo sapiens)	IC50 (Plasmodium falciparum [8]; [15])	IC50 (Plasmodium falciparum [8])	Time (Plasmodium cynomolgi [9])	Time (Plasmodium cynomolgi [10])	Time (Plasmodium cynomolgi [11])	Time (Plasmodium cynomolgi [12])	IC50 (Plasmodium falciparum [4])	IC50 (Plasmodium falciparum [7])
COc1cc(NC(C)CCCN)c2ncccc2c1 (stereo unspecified) [PRIMAQUINE]	5 days	13 days															
CCON/C(=N\C1=NC(=O)C(=O)N1C(C)C)Nc1ccc(Cl)c(Cl)c1			160 mg/kg/day	> 1 h	> 5 µg/mL	Active	< 40 mg/kg/day	> 5 µg/mL	> 1 h	> 5 µg/mL							
CCN/C(=N\C1=NC(=O)C(=O)N1C(C)C)Nc1ccc(Cl)c(Cl)c1			> 160 mg/kg/day	> 1 h	> 5 µg/mL		≥ 160 mg/kg/day	> 5 µg/mL	> 1 h	1.67 µg/mL (≈ 4.51 µM)	1.67 µg/mL (≈ 4.51 µM)						
CON/C(=N\C1=NC(=O)C(=O)N1C(C)C)Nc1ccc(Cl)c(Cl)c1			≥ 40 mg/kg/day	> 1 h	> 5 µg/mL	Active	< 40 mg/kg/day	> 5 µg/mL	> 1 h	> 5 µg/mL							
CCN(CC)CCN/C(=N\C1=NC(=O)C(=O)N1C(C)C)Nc1ccc(Cl)c(Cl)c1			> 160 mg/kg/day	0.294 h	> 5 µg/mL		≥ 160 mg/kg/day	> 5 µg/mL	0.525 h	> 5 µg/mL							
CC(C)N1C(=O)C(=O)N=C1/N=C(\NCCCN(C)C)Nc1ccc(Cl)c(Cl)c1			> 160 mg/kg/day	> 1 h	> 5 µg/mL		≥ 160 mg/kg/day	> 5 µg/mL	> 1 h	> 5 µg/mL							
CC(C)N/C(=N\C1=NC(=O)C(=O)N1C(C)C)Nc1ccc(Cl)c(Cl)c1			160 mg/kg/day	> 1 h	> 6 µg/mL	Active	≥ 160 mg/kg/day		> 1 h	> 6 µg/mL		62 days	11 days	3 days	54 days		
CC(C)N1C(=O)C(=O)N=C1/N=C(/Nc1ccc(Cl)c(Cl)c1)NC1C2CC3CC(C2)CC1C3 (stereo unspecified)			> 320 mg/kg/day	0.124 h	0.81 µg/mL (≈ 1.7 µM)		≥ 320 mg/kg/day	2.07 µg/mL (≈ 4.35 µM)	0.093 h	2.68 µg/mL (≈ 5.63 µM)	2.68 µg/mL (≈ 5.63 µM)					0.81 µg/mL (≈ 1.7 µM)	2.07 µg/mL (≈ 4.35 µM)
CC(C)N1C(=O)C(=O)N=C1/N=C(\Nc1ccccc1)Nc1ccc(Cl)c(Cl)c1			> 160 mg/kg/day	> 1 h	2.16 µg/mL (≈ 5.16 µM)		≥ 160 mg/kg/day	2.6 µg/mL (≈ 6.22 µM)	> 1 h	0.88 µg/mL (≈ 2.1 µM)	0.88 µg/mL (≈ 2.1 µM)					2.16 µg/mL (≈ 5.16 µM)	2.6 µg/mL (≈ 6.22 µM)
CC(C)N1C(=O)C(=O)N=C1/N=C(\NCCCCN1CCCC1)Nc1ccc(Cl)c(Cl)c1			> 160 mg/kg/day	> 1 h	1.55 µg/mL (≈ 3.32 µM)		≥ 160 mg/kg/day	> 5 µg/mL	> 1 h	2.3 µg/mL (≈ 4.92 µM)	2.3 µg/mL (≈ 4.92 µM)					1.55 µg/mL (≈ 3.32 µM)	
CN/C(=N\C1=NC(=O)C(=O)N1C(C)C)Nc1ccc(Cl)c(Cl)c1			> 320 mg/kg/day	> 1 h	> 5 µg/mL		≥ 320 mg/kg/day	> 5 µg/mL	> 1 h	> 5 µg/mL							
CC(C)N1C(=O)C(=O)N=C1/N=C(\NOCc1ccccc1)Nc1ccc(Cl)c(Cl)c1			> 160 mg/kg/day	0.214 h	> 5 µg/mL		≥ 160 mg/kg/day	> 5 µg/mL	> 1 h	> 5 µg/mL		27 days			19 days		
